In ChEMBL document CHEMBL5620435, “Elucidating the Mechanism of Metabolism of Cannabichromene by Human Cytochrome P450s” (J Nat Prod, 2024):
The source made the active and inactive calls. The rule behind the calls is not given here.

Experiments:
[1] = test system: BV-2; test: Antiinflammatory activity in LPS-induced mouse BV-2 cells assessed as reduction in IL-6 production preincubated for 4 hrs followed by LPS stimulation for 24 hrs by ELISA; type: functional, cell-based; details: dose 0.1-5 µM, time 28.0 hrs
Procedure, shortened: (§1)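 BV-2 microglia in high-glucose DMEM with 5% heat-inactivated FBS, 37 °C, 5% CO2. Cells (50 000/well) were pretreated with cannabinoids at 0.1, 1.0, 2.5 or 5.0 μM (ethanol 0.1% final) for 4 h, then stimulated with LPS (25 ng/mL) for 24 h. Medium was collected. NO was read by Griess assay at 540 nm against a sodium nitrite calibration curve. IL-6, TNFα and Arg1 were measured by ELISA.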

[2] = test system: BV-2; test: Cytotoxicity against mouse BV-2 cells assessed as reduction in cell viability at 0.1 to 5 uM incubated for 24 hrs by MTT assay; type: toxicity, cell-based; details: bv-2, 24 h, dose 0.1-5 µM
Procedure, shortened: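 BV-2 cells were seeded at about 10 000/well and grown for 24 h. They were preincubated 4 h with cannabinoids at 0.1, 1.0, 2.5 or 5.0 μM (0.1% ethanol), then held 24 h with or without LPS (25 ng/mL). MTT reagent was added for 4 h at 37 °C, the formazan was dissolved, and absorbance was read at 570 nm.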

[3] = Drug metabolism in C57BL/6J mouse plasma assessed as 2-(2-(3,3-dimethyloxiran-2-yl)ethyl)-2-methyl-7-pentyl-2H-chromen-5-ol metabolite formation at 20 mg/kg, iv administered via tail vein measured after 0.5 to 2 hrs by LC/MS/MS analysis; type: ADME, organism-based; details: in vivo, time 0.5-2 hrs
Procedure, shortened: (§2)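 Female C57BL/6J mice, 8–10 weeks old, received CBC at 20 mg/kg in PBS with 6% Tween-80, IV via the tail vein or IP (n = 3 per route). Blood was taken terminally by cardiac puncture into heparin at 0.5 and 2 h. Plasma (200 μL) was extracted with hexane/ethyl acetate (80:20). CBC and metabolites were quantified by targeted LC-MS/MS (C6-phenyl column, positive ESI) as means ±SE.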

[4] = Drug metabolism assessed as benzylic hydroxylation mediated 7-(1-hydroxypentyl)-2-methyl-2-(4-methylpent-3-en-1-yl)-2H-chromen-5-ol metabolite formation; type: ADME; details: 40 min, dose 5-80 µM
Procedure, shortened: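 Pooled human liver microsomes (mixed-gender, 50 donors) gave 0.4 μM CYP final in 0.1 M phosphate pH 7.4. CBC 40 μM final was preincubated 10 min. NADPH 1 mM final was added and the reaction ran 30 min at 37 °C. It was quenched and extracted three times with hexane/ethyl acetate (80:20), dried, resuspended in 95% ethanol and analysed by LC-MS (C18, positive ESI).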

[5] = Drug metabolism in C57BL/6J mouse plasma assessed as 2-(2-(3,3-dimethyloxiran-2-yl)ethyl)-2-methyl-7-pentyl-2H-chromen-5-ol metabolite formation at 20 mg/kg, ip measured after 0.5 to 2 hrs by LC/MS/MS analysis; type: ADME, organism-based; details: in vivo, time 0.5-2 hrs; procedure, shortened: as §2
[6] = Drug metabolism in C57BL/6J mouse plasma assessed as (E)-2-(5-hydroxy-4-methylpent-3-en-1-yl)-2-methyl-7-pentyl-2H-chromen-5-ol metabolite formation at 20 mg/kg, ip measured after 0.5 hrs by LC/MS/MS analysis; type: ADME, organism-based; details: in vivo; procedure, shortened: as §2
[7] = Drug metabolism in C57BL/6J mouse plasma assessed as 5-(5-hydroxy-2-methyl-7-pentyl-2H-chromen-2-yl)-2-methylpentane-2,3-diol metabolite formation at 20 mg/kg, ip measured after 0.5 to 2 hrs by LC/MS/MS analysis; type: ADME, organism-based; details: in vivo, time 0.5-2 hrs; procedure, shortened: as §2
[8] = target: Cannabinoid receptor 2 (Homo sapiens, UniProt P34972); test: Binding affinity to CBR2 (unknown origin)
Chain of Cannabinoid receptor 2 (P34972 whole entry): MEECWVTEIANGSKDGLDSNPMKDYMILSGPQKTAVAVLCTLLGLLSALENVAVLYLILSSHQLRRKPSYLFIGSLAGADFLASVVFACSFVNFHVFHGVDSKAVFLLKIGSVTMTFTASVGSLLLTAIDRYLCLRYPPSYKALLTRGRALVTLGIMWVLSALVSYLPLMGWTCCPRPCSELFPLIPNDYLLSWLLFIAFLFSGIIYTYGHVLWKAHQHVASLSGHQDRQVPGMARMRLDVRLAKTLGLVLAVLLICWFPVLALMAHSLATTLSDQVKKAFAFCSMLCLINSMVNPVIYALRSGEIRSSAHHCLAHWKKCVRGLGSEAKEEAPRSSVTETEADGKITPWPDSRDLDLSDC

[9] = target: Cytochrome P450 2D6 (Homo sapiens, UniProt P10635); test: Binding affinity to CYP2D6 (unknown origin) assessed as fold increase in apparent dissociation constant by spectroscopic titration analysis in presence of cytochrome P450 reductase; type: ADME
Chain of Cytochrome P450 2D6 (P10635 whole entry): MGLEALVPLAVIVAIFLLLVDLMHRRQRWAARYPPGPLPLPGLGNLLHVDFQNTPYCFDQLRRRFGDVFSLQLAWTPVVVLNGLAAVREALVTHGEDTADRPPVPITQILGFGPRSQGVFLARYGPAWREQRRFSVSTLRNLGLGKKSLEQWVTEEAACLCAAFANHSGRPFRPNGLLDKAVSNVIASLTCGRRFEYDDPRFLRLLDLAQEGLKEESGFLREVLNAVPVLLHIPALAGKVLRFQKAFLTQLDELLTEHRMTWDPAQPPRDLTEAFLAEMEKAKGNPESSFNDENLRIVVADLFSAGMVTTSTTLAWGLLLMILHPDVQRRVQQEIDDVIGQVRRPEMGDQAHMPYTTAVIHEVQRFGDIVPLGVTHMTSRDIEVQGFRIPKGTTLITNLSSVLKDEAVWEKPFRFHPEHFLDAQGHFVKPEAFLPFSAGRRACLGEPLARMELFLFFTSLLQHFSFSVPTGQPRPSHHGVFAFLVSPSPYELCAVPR
Procedure, shortened: (§3)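 His-tagged CYPs were expressed in E. coli and Ni-NTA purified. Buffer-exchanged CYP was in 0.1 M phosphate pH 7.4. CPR was added and the pair was preincubated 5 min; final protein was 5–6 μM each. CBC (ethanol stock, ≤1% final) was titrated 0–100 μM with 5 min at 37 °C per step. The Soret shift from ~417 to ~390 nm was recorded as a difference spectrum. Kd(app) came from a one-site binding fit and was compared with CYP alone (4–5 μM protein).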

[10] = target: T1, Cytochrome P450 2C8 (Homo sapiens, UniProt P10632); test: Binding affinity to CYP2C8 (unknown origin) assessed as fold increase in apparent dissociation constant by spectroscopic titration analysis in presence of cytochrome P450 reductase; type: ADME; procedure, shortened: as §3
T1 sequence (P10632 whole entry): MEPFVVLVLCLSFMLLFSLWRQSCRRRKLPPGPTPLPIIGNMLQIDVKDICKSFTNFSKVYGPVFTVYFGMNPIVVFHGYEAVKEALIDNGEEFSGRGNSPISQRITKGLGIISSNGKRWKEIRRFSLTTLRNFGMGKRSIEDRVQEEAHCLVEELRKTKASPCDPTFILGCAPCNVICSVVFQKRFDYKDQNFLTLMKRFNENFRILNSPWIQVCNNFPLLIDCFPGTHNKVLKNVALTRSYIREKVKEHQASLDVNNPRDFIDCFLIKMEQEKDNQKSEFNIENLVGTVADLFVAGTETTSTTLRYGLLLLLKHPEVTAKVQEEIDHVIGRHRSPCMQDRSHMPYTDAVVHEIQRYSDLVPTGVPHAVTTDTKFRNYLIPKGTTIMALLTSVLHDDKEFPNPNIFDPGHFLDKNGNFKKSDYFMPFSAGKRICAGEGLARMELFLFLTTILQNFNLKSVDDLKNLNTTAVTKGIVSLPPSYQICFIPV

[11] = Drug metabolism in C57BL/6J mouse plasma assessed as (E)-2-(5-hydroxy-4-methylpent-3-en-1-yl)-2-methyl-7-pentyl-2H-chromen-5-ol metabolite formation at 20 mg/kg, ip measured after 2 hrs by LC/MS/MS analysis; type: ADME, organism-based; details: in vivo; procedure, shortened: as §2
[12] = Drug metabolism in C57BL/6J mouse plasma assessed as (E)-2-(5-hydroxy-4-methylpent-3-en-1-yl)-2-methyl-7-pentyl-2H-chromen-5-ol metabolite formation at 20 mg/kg, iv administered via tail vein measured after 0.5 hrs by LC/MS/MS analysis; type: ADME, organism-based; details: in vivo; procedure, shortened: as §2
[13] = target: Cannabinoid receptor 1 (Homo sapiens, UniProt P21554); test: Displacement of d [3H]CP-55,940 from CBR1 (unknown origin) expressed in Sf9 cell membrane assessed as inhibition constant by Topcount scintillation counting analysis; type: cell membranes
Chain of Cannabinoid receptor 1 (P21554 whole entry): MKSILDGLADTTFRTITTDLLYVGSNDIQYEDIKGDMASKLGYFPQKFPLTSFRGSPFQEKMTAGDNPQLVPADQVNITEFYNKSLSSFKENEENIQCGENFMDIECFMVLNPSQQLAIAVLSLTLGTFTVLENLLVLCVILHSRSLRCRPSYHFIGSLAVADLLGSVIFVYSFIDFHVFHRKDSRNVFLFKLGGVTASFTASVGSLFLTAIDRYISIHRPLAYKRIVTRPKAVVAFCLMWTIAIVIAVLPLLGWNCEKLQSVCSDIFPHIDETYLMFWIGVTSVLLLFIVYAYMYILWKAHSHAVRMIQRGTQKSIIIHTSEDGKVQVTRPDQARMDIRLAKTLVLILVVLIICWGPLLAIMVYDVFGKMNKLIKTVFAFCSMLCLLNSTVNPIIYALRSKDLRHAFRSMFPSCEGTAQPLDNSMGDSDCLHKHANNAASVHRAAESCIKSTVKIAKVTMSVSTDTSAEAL

[14] = target: T2, Cytochrome P450 2J2 (Homo sapiens, UniProt P51589); test: Binding affinity to CYP2J2 (unknown origin) assessed as fold increase in apparent dissociation constant by spectroscopic titration analysis in presence of cytochrome P450 reductase; type: ADME; procedure, shortened: as §3
T2 sequence (P51589 whole entry): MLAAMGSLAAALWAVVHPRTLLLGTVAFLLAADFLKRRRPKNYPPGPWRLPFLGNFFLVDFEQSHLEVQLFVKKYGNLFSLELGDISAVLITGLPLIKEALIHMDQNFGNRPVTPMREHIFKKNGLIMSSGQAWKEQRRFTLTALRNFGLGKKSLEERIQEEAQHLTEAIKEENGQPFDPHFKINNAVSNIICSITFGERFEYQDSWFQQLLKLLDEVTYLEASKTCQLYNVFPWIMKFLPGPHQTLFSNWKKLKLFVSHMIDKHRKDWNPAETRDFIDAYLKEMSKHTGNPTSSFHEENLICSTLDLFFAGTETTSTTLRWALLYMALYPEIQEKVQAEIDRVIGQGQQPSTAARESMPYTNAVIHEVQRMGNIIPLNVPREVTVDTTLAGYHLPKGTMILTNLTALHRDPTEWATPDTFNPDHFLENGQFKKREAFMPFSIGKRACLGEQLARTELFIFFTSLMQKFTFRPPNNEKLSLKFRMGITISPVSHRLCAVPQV

[15] = Drug metabolism in C57BL/6J mouse plasma assessed as 5-(5-hydroxy-2-methyl-7-pentyl-2H-chromen-2-yl)-2-methylpentane-2,3-diol metabolite formation at 20 mg/kg, iv administered via tail vein measured after 0.5 to 2 hrs by LC/MS/MS analysis; type: ADME, organism-based; details: in vivo, time 0.5-2 hrs; procedure, shortened: as §2
[16] = Stability in C57BL/6J mouse plasma assessed as compound consumption by measuring reduction in parent compound level at 20 mg/kg, ip measured after 0.5 to 2 hrs by LC-MS/MS analysis; type: ADME, organism-based; details: in vivo, time 0.5-2 hrs; procedure, shortened: as §2
[17] = target: Cytochrome P450 3A4 (Homo sapiens, UniProt P08684); test: Binding affinity to CYP3A4 (unknown origin) assessed as fold increase in apparent dissociation constant by spectroscopic titration analysis in presence of cytochrome P450 reductase; type: ADME; procedure, shortened: as §3
Chain of Cytochrome P450 3A4 (P08684 whole entry): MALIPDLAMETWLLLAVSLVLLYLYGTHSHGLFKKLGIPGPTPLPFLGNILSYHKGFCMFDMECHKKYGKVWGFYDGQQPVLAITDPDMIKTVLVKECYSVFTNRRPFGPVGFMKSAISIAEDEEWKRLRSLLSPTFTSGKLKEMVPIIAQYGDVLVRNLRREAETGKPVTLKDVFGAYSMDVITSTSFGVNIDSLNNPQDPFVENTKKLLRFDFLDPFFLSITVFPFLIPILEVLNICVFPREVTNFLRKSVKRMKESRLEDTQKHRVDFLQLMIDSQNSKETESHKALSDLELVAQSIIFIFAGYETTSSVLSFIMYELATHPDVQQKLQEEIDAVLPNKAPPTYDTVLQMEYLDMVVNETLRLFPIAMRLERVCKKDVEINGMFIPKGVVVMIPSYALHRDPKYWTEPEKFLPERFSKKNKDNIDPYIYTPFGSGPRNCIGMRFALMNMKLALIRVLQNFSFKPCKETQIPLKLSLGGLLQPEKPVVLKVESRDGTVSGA

[18] = target: T2, Cytochrome P450 2J2; test: Drug metabolism assessed as ratio of CYP2J2 (unknown origin) mediated (E)-2-(5-hydroxy-4-methylpent-3-en-1-yl)-2-methyl-7-pentyl-2H-chromen-5-ol formation to 2-(2-(3,3-dimethyloxiran-2-yl)ethyl)-2-methyl-7-pentyl-2H-chromen-5-ol formation; type: ADME
Procedure, shortened: (§4)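 Recombinant CYP (0.5 μM final) was reconstituted in POPC:POPS (8:2) with CPR (0.6 μM) in 0.1 M potassium phosphate pH 7.4. CBC (5–80 μM) was preincubated 10 min at 37 °C and the reaction started with NADPH. Products were extracted three times with hexane/ethyl acetate (80:20), dried, resuspended in ethanol and analysed by LC-MS/MS.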

[19] = target: T1, Cytochrome P450 2C8; test: Drug metabolism assessed as ratio of CYP2C8 (unknown origin) mediated (E)-2-(5-hydroxy-4-methylpent-3-en-1-yl)-2-methyl-7-pentyl-2H-chromen-5-ol formation to 2-(2-(3,3-dimethyloxiran-2-yl)ethyl)-2-methyl-7-pentyl-2H-chromen-5-ol formation; type: ADME; procedure, shortened: as §4
[20] = Drug metabolism in C57BL/6J mouse plasma assessed as (E)-2-(5-hydroxy-4-methylpent-3-en-1-yl)-2-methyl-7-pentyl-2H-chromen-5-ol metabolite formation at 20 mg/kg, iv administered via tail vein measured after 2 hrs by LC/MS/MS analysis; type: ADME, organism-based; details: in vivo; procedure, shortened: as §2
[21] = test system: BV-2; test: Antiinflammatory activity in LPS-induced mouse BV-2 cells assessed as increase in Arg-1 production preincubated for 4 hrs followed by LPS stimulation for 24 hrs by ELISA; type: functional, cell-based; details: dose 0.1-5 µM, time 28.0 hrs; procedure, shortened: as §1
[22] = test system: BV-2; test: Antiinflammatory activity in LPS-induced mouse BV-2 cells assessed as reduction in NO production preincubated for 4 hrs followed by LPS stimulation for 24 hrs by Griess reagent based assay; type: functional, cell-based; details: dose 0.1-5 µM, time 28.0 hrs; procedure, shortened: as §1
[23] = test system: BV-2; test: Antiinflammatory activity in LPS-induced mouse BV-2 cells assessed as reduction in TNF-alpha production preincubated for 4 hrs followed by LPS stimulation for 24 hrs by ELISA; type: functional, cell-based; details: dose 0.1-5 µM, time 28.0 hrs; procedure, shortened: as §1

SMILES: CCCCCc1cc(O)c2c(c1)OC(C)(CCC1OC1(C)C)C=C2 (stereo unspecified)
- Activity [1]: Active
- Activity [2]: Non-Toxic

SMILES: CCCCCc1cc(O)c2c(c1)OC(C)(CCC=C(C)C)C=C2 (stereo unspecified) [CANNABICHROMENE]
- Drug metabolism [3]: Metabolite_Detected
- Drug metabolism [4]: Metabolite_Detected
- Drug metabolism [5]: Metabolite_Detected
- Drug metabolism [6]: Metabolite_Detected
- Drug metabolism [7]: Metabolite_Detected
- Activity [2]: Non-Toxic
- Ki [8]: ~100 nM
- fold change (FC) [9]: 3
- fold change (FC) [10]: 5
- Drug metabolism [11]: Metabolite_Notdetected
- Drug metabolism [12]: Metabolite_Detected
- Ki [13]: ~713 nM
- fold change (FC) [14]: 3
- Drug metabolism [15]: Metabolite_Detected
- Drug metabolism [16]: Metabolite_Detected
- fold change (FC) [17]: 5
- Ratio [18]: ~ 50
- Ratio [19]: ~ 5
- Drug metabolism [20]: Metabolite_Notdetected

SMILES: CCCCCc1cc(O)c2c(c1)OC(C)(CCC(O)C(C)(C)O)C=C2 (stereo unspecified)
- Activity [1]: Active
- Activity [21]: Dose-Dependent Effect
- Activity [22]: Dose-Dependent Effect
- Activity [2]: Non-Toxic
- Activity [23]: Dose-Dependent Effect
